In brackets after ≈: the same amount, converted by molar mass.
Key:
Escherichia coli [1] = experiment: Minimum inhibitory concentration was measured against Escherichia coli 71120101 producing AAD-(4')) modifying enzyme; format: functional
Summary of the method: (§1)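 MICs were determined by agar dilution and by microtiter (broth) dilution in Mueller-Hinton medium against strains producing defined aminoglycoside-modifying enzymes. Values are reported in mg/L.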

Escherichia coli [2] = experiment: Minimum inhibitory concentration was measured against Escherichia coli 00000589 producing APH-(3'') modifying enzyme; format: functional; summary of the method: as §1
Klebsiella pneumoniae [3] = experiment: Minimum inhibitory concentration was measured against Klebsiella pneumoniae 00GT3020 producing AAD-(2'')-modifying enzyme; format: functional; summary of the method: as §1
Escherichia coli [4] = experiment: Minimum inhibitory concentration was measured against Escherichia coli 76070703 producing AAC-(3)-I modifying enzyme; format: functional; summary of the method: as §1
Serratia marcescens [5] = experiment: Minimum inhibitory concentration was measured against Serratia marcescens ATCC 8100; format: functional
Summary of the method: (§2)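 Agar dilution and microtiter broth dilution, with incubation in Mueller-Hinton medium; MIC expressed in mg/L.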

Enterobacter cloacae = experiment: Minimum inhibitory concentration was measured against Enterobacter cloacae ATCC 23355; format: functional; summary of the method: as §2
Escherichia coli [6] = experiment: Minimum inhibitory concentration was measured against Escherichia coli ATCC 25992.; format: functional; summary of the method: as §2
Klebsiella pneumoniae [7] = experiment: (§3) Minimum inhibitory concentration was measured against Klebsiella pneumoniae 7608271 producing AAC-(3)-II modifying enzyme; format: functional; summary of the method: as §2
Pseudomonas aeruginosa = experiment: Minimum inhibitory concentration was measured against Pseudomonas aeruginosa ATCC 27853; format: functional; summary of the method: as §2
Escherichia coli [8] = experiment: Minimum inhibitory concentration was measured against Escherichia coli 73110901 producing AAC-(6')-I) modifying enzyme; format: functional; summary of the method: as §2
Escherichia coli [9] = experiment: Minimum inhibitory concentration was measured against Escherichia coli 72091801 producing AAC-(3)-I modifying enzyme; format: functional; summary of the method: as §1
Salmonella typhimurium [10] = experiment: (§4) Minimum inhibitory concentration was measured against Salmonella Typhimurium ATCC 14028; format: functional; summary of the method: as §2
Serratia marcescens [11] = experiment: Minimum inhibitory concentration was measured against Serratia marcescens 75012711 producing AAD-(2'')+AAC(6'') modifying enzyme; format: functional; summary of the method: as §2
Serratia marcescens [12] = experiment: Minimum inhibitory concentration was measured against Serratia marcescens S69.; format: functional; summary of the method: as §2
Providencia stuartii [13] = experiment: Minimum inhibitory concentration was measured against Providencia stuartii 75082808 producing AAC-(2'') modifying enzyme; format: functional; summary of the method: as §2
[14] = test system: Staphylococcus epidermidis; experiment: Minimum inhibitory concentration was measured against Staphylococcus epidermidis ATCC 12228.; format: functional; summary of the method: as §2
Serratia marcescens [15] = experiment: Minimum inhibitory concentration was measured against Serratia marcescens S20.; format: functional; summary of the method: as §2
Escherichia coli [16] = experiment: Minimum inhibitory concentration was measured against Escherichia coli OLA 290R5 producing AAD-(2'')-modifying enzyme; format: functional; summary of the method: as §1
Klebsiella pneumoniae [17] = experiment: Minimum inhibitory concentration was measured against Klebsiella pneumoniae ATCC 13883; format: functional; summary of the method: as §2
Escherichia coli [18] = experiment: Minimum inhibitory concentration was measured against Escherichia coli 001574-1 producing APH-(3'') modifying enzyme; format: functional; summary of the method: as §1
Staphylococcus aureus [19] = experiment: Minimum inhibitory concentration was measured against Staphylococcus aureus ATCC 25923; format: functional; summary of the method: as §2
Bacillus subtilis = experiment: Minimum inhibitory concentration was measured against Bacillus subtilis ATCC 6633.; format: functional; summary of the method: as §2
Providencia stuartii [20] = experiment: Minimum inhibitory concentration was measured against Providencia stuartii 72052305 producing AAC-(2'') modifying enzyme; format: functional; summary of the method: as §2
Klebsiella pneumoniae [21] = experiment: Minimum inhibitory concentration was measured against Klebsiella pneumoniae 760070702 producing AAC-(3)-I modifying enzyme; format: functional; summary of the method: as §2
Klebsiella pneumoniae [22] = experiment: Minimum inhibitory concentration was measured against Klebsiella pneumoniae 75012101 producing AAD-(2'')-modifying enzyme; format: functional; summary of the method: as §2
Serratia marcescens [23] = experiment: microbe, parasite or virus in culture
Staphylococcus aureus [24] = experiment: Minimum inhibitory concentration was measured against Staphylococcus aureus 76080401 producing AAD-(4')) modifying enzyme; format: functional; summary of the method: as §2
Providencia stuartii [25] = experiment: Minimum inhibitory concentration was measured against Providencia stuartii 00000164 producing AAC-(2'') modifying enzyme; format: functional; summary of the method: as §2
Klebsiella pneumoniae [26] = experiment: as §3; format: functional; summary of the method: as §2; remark: listed apart in the source
Escherichia coli [27] = experiment: Minimum inhibitory concentration was measured against Escherichia coli 0000JR66 producing AAD-(2'')-modifying enzyme; format: functional; summary of the method: as §2
Salmonella typhimurium [28] = experiment: as §4; format: functional, salmonella typhimurium a; details: Salmonella enterica; summary of the method: as §2

Molecule | MIC (Escherichia coli [1]) | MIC (Escherichia coli [2]) | MIC (Klebsiella pneumoniae [3]) | MIC (Escherichia coli [4]) | MIC (Serratia marcescens [5]) | MIC (Enterobacter cloacae) | MIC (Escherichia coli [6]) | MIC (Pseudomonas aeruginosa) | MIC (Escherichia coli [8]) | MIC (Escherichia coli [9]) | MIC (Serratia marcescens [11]) | MIC (Serratia marcescens [12]) | MIC [14] | MIC (Serratia marcescens [15]) | MIC (Escherichia coli [16]) | MIC (Klebsiella pneumoniae [17]) | MIC (Escherichia coli [18]) | MIC (Staphylococcus aureus [19]) | MIC (Bacillus subtilis) | MIC (Klebsiella pneumoniae [21]) | further results
GENTAMICIN | 2 µg/mL | 2 µg/mL | 32 µg/mL | 128 µg/mL | 1 µg/mL | 1 µg/mL | 1 µg/mL | 1 µg/mL | 4 µg/mL | 2 µg/mL | 32 µg/mL | 128 µg/mL | 1 µg/mL | 128 µg/mL | 64 µg/mL | 1 µg/mL | 1 µg/mL | 1 µg/mL | 1 µg/mL |  | MIC (Klebsiella pneumoniae [7]): 256 µg/mL; MIC (Salmonella typhimurium [10]; Salmonella enterica subsp. enterica serovar Typhimurium): 1 µg/mL; MIC (Providencia stuartii [13]; pseudomonas stuartii): 64 µg/mL
NCC1OC(OC2C(N)CC(N)(CO)C(OC3OC(CO)C(O)C(N)C3O)C2O)C(N)C(O)C1O (centres undefined) | > 128 µg/mL | > 128 µg/mL | > 128 µg/mL |  | 1 µg/mL (≈ 1.95 µM) | 0.25 µg/mL (≈ 0.487 µM) | 0.5 µg/mL (≈ 0.974 µM) | > 128 µg/mL | > 128 µg/mL | > 128 µg/mL | > 128 µg/mL | > 64 µg/mL | 0.25 µg/mL (≈ 0.487 µM) | > 64 µg/mL | 8 µg/mL (≈ 15.6 µM) | 0.25 µg/mL (≈ 0.487 µM) | 4 µg/mL (≈ 7.79 µM) | 0.25 µg/mL (≈ 0.487 µM) | 0.5 µg/mL (≈ 0.974 µM) | 1 µg/mL (≈ 1.95 µM) | MIC (Providencia stuartii [20]): 16 µg/mL (≈ 31.2 µM); MIC (Klebsiella pneumoniae [22]): 4 µg/mL (≈ 7.79 µM); MIC (Serratia marcescens [23]): 4 µg/mL (≈ 7.79 µM); MIC (Salmonella typhimurium [10]; Salmonella enterica): 1 µg/mL (≈ 1.95 µM); MIC (Staphylococcus aureus [24]): > 128 µg/mL; MIC (Providencia stuartii [25]): > 128 µg/mL; MIC (Klebsiella pneumoniae [26]): > 128 µg/mL; MIC (Escherichia coli [27]): > 128 µg/mL
[N-]=[N+]=NCC1OC(OC2C(O)C(OC3OC(CN)C(O)C(O)C3N)C(N)CC2(N)CO)C(O)C(N)C1O (centres undefined) |  |  |  |  | 2 µg/mL (≈ 3.71 µM) | 0.25 µg/mL (≈ 0.464 µM) | 1 µg/mL (≈ 1.86 µM) | > 128 µg/mL |  |  |  | > 64 µg/mL | 1 µg/mL (≈ 1.86 µM) | > 64 µg/mL |  | 0.5 µg/mL (≈ 0.928 µM) |  | 0.5 µg/mL (≈ 0.928 µM) | 2 µg/mL (≈ 3.71 µM) |  | MIC (Salmonella typhimurium [28]): 1 µg/mL (≈ 1.86 µM)
CNC1C(O)C(OC2C(O)C(OC3OC([C@@H](C)N)CCC3N)C(N)CC2(N)CO)OCC1(C)O (some centres undefined) |  |  |  | 2 µg/mL (≈ 4.05 µM) |  |  |  |  | 8 µg/mL (≈ 16.2 µM) |  | 2 µg/mL (≈ 4.05 µM) |  |  |  |  |  |  |  |  | 1 µg/mL (≈ 2.03 µM) | MIC (Klebsiella pneumoniae [22]): 2 µg/mL (≈ 4.05 µM); MIC (Staphylococcus aureus [24]): 0.5 µg/mL (≈ 1.01 µM); MIC (Providencia stuartii [13]; in the assay text read “AAC-(2')” for “AAC-(2'')”): 8 µg/mL (≈ 16.2 µM); MIC (Klebsiella pneumoniae [26]): 1 µg/mL (≈ 2.03 µM); MIC (Escherichia coli [27]): 8 µg/mL (≈ 16.2 µM)

From ChEMBL document CHEMBL1125677, “New derivatives of kanamycin B obtained by combined modifications in positions 1 and 6". Synthesis, microbiological properties, and in vitro and computer-aided toxicological evaluation” (J Med Chem, 1991)
